The values below come from ChEMBL document CHEMBL3243988, “Quantitative structure-activity relationships in 2,5-bis(1-aziridinyl)-p-benzoquinone derivatives against leukemia L-1210” (1979).

Active and inactive are the calls of the source. The rule behind the calls is not given here.

Type in all cases: functional
Assay [1] relates to L1210. Description: Antileukemic activity against mouse L1210 cells allografted in BDF1 mouse. The essentials:
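BDF1 mice inoculated intraperitoneally with 10⁵ L-1210 cells. Compounds were dissolved in dimethyl sulfoxide and diluted with sterile physiological saline for injection. Dosing was either chronic (QD days 1-12) or a single injection on day 1. Read-out was increase in life span (ILS) relative to untreated controls.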

For assay [2], the system named is L1210. Description: Antileukemic activity against mouse L1210 cells allografted in BDF1 mouse assessed as concentration required to give maximum increase in life span administered for 1 day. The essentials: (§1)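 Single-injection schedule: BDF1 mice received 10⁵ L-1210 cells i.p. and one dose on day 1 only, with compound dissolved in DMSO and made up in sterile saline. Survival was compared with controls. MED is the dose yielding 40% ILS; OD is the dose yielding maximal ILS.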

Assay [3] concerns L1210. The assay is described as follows: Antileukemic activity against mouse L1210 cells allografted in BDF1 mouse assessed as concentration required to increase 40% life span administered as continuous injection. The settings on record: read-out: MED. The gist of the method:
(§2)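 Chronic schedule: 10⁵ L-1210 cells given i.p. to BDF1 mice, then treatment once daily on days 1-12 with compound in DMSO diluted with sterile saline. Life span was compared with controls. MED is the dose giving 40% increase in life span; OD is the dose giving maximum ILS.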

Assay [4] has as its system L1210. The assay is described as follows: Chemotherapeutic index, ratio of antileukemic activity against mouse L1210 cells allografted in BDF1 mouse assessed as concentration required to give maximum increase in life span administered as continuous injection to antileukemic activity against mouse L1210 cells allografted in BDF1 mouse assessed as concentration required to increase 40% life span administered as continuous injection. The essentials: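 Chemotherapeutic index was taken as OD/MED on the chronic schedule (QD days 1-12) in BDF1 mice bearing 10⁵ i.p.-inoculated L-1210 cells. OD is the dose giving maximum increase in life span; MED is the dose giving 40% ILS versus controls. Compounds were given in DMSO diluted with saline.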

Assay [5] relates to L1210. Description: Antileukemic activity against mouse L1210 cells allografted in BDF1 mouse assessed as concentration required to give maximum increase in life span administered as continuous injection. The essentials: as §2
Assay [6] relates to L1210. Description: Antileukemic activity against mouse L1210 cells allografted in BDF1 mouse assessed as concentration required to increase 40% life span administered for 1 day. The essentials:
as §1

In assay [7] the test system is L1210. The assay is described as follows: Antileukemic activity against mouse L1210 cells allografted in BDF1 mouse assessed as concentration required to increase 40% life span administered as qd for 12 days. The essentials:
as §2

For `COC(CO)C1=C(N2CC2)C(=O)C(C(CO)OC)=C(N2CC2)C1=O` (stereo unspecified), the outcome in the assay on L1210 [1] was Active.
Take `CCC(COC(N)=O)C1=C(N2CC2)C(=O)C(C)=C(N2CC2)C1=O` (stereo unspecified): in the assay with L1210 [2], the “log(1/C)” value worked out at 5.2.
Turning to `COC(COC(N)=O)C1=C(N2CC2)C(=O)C(C(COC(N)=O)OC)=C(N2CC2)C1=O` (stereo unspecified), the result in the assay on L1210 [1] was Active.
Turning to `CO[C@@]12[C@H](COC(N)=O)C3=C(C(=O)C(C)=C(N)C3=O)N1C[C@@H]1N[C@@H]12` [MITOMYCIN], the minimal effective dose with L1210 [3] stood at 0.9 mg/kg. The TI in the assay with L1210 [4] is listed as 2.2. The Activity with L1210 [5] came to 2 mg/kg.
Consider `CC1=C(N2CC2)C(=O)C(CCC(=O)N(C)C)=C(N2CC2)C1=O`, for which the “log(1/C)” value stood at 4.84 in the assay with L1210 [2] and 5.09 with L1210 [6].
For the compound `CC1=C(N2CC2)C(=O)C(C(C)C)=C(N2CC2)C1=O`, the “log(1/C)” value in the assay on L1210 [7] turned out to be 5.6.
Consider `COC(COC(N)=O)C1=C(N2CC2)C(=O)C(C)=C(N2CC2)C1=O` (stereo unspecified) [CARBOQUONE], for which the minimal effective dose in the assay with L1210 [3] was found to be 0.13 mg/kg. The TI in the assay on L1210 [4] is reported as 5.4. Besides, the Activity with L1210 [5] came to 0.7 mg/kg.
Take `O=C1C=C(N2CC2)C(=O)C(N2CC2)=C1N1CC1` [TRIAZIQUONE]: the minimal effective dose in the assay on L1210 [3] is 0.082 mg/kg. Besides, the TI with L1210 [4] is 1.8. The Activity in the assay on L1210 [5] turned out to be 0.15 mg/kg.
In the case of `O=C1C(CCO)=C(N2CC2)C(=O)C(CCO)=C1N1CC1`, the “log(1/C)” value with L1210 [2] is 5.6.
On the same count and under the same terms, the figure for `CC1=C(N2CC2)C(=O)C(CCCc2ccccc2)=C(N2CC2)C1=O` is 3.6.
Turning to `COC(CO)C1=C(N2CC2)C(=O)C(C)=C(N2CC2)C1=O` (stereo unspecified), the “log(1/C)” value in the assay with L1210 [7] was found to be 6.9.
Turning to `CCCC1=C(N2CC2)C(=O)C(CCOC(N)=O)=C(N2CC2)C1=O`, the “log(1/C)” value with L1210 [6] worked out at 4.9.
On the same count and under the same terms, the figure for `CCOC(COC(N)=O)C1=C(N2CC2)C(=O)C(CC)=C(N2CC2)C1=O` (stereo unspecified) is 5.4.
In the case of `COC(CO[C@@H]1O[C@H](COC(C)=O)[C@@H](OC(C)=O)[C@H](OC(C)=O)[C@H]1OC(C)=O)C1=C(N2CC2)C(=O)C(C)=C(N2CC2)C1=O` (stereo partly specified), the outcome in the assay with L1210 [1] was Active.
